Results reported in publication PMC7397943 (Journal of Ethnopharmacology, 2020).

Tests used:
[1] = system: recombinant HIV–1 (NL4.3–Ren); assay type: cell-based; conditions: Human immunodeficiency virus 1, MT2, 48 h, read-out: IC50 μM HIV (CI95%; R2), isolated compounds, MT–2 cells, wild type HIV NL4.3–Ren
Procedure, shortened: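 MT-2 cells (RPMI-1640, 10% FBS, 2 mM L-glutamine, penicillin/streptomycin; 37 °C, 5% CO2) were infected with NL4.3-Ren supernatant (100.000 RLUs or 20 ng p24 per well) alongside serial dilutions of test compound (10 mM DMSO stock). Enfuvirtide served as control. After 48 h, lysates were read for Renilla-luciferase RLUs against vehicle-matched untreated cells (100%). IC50 came from non-linear regression.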

[2] = system: VSV pseudotyped HIV (VSV–HIV); test: microbe, parasite or virus in culture; assay type: cell-based, HIV–1; conditions: for IC50: Vesicular stomatitis virus, MT2, 48 h, read-out: IC50 μM VSV–HIV (CI95%; R2); for Effect on viral entry: comparison of HIV IC50 and VSV–HIV IC50 in MT–2 cells
[3] = Cell viability in mock–infected MT–2 cells; assay type: cell-based; conditions: human, mock-infected MT-2 cells
Procedure, shortened: (§1)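 Test compound (from 10 mg/mL or 10 mM DMSO stocks) was added at graded concentrations to mock-infected MT-2 cells, run in parallel with the 48 h antiviral assay. Cells were grown in RPMI-1640 with 10% FBS, 2 mM L-glutamine and penicillin/streptomycin at 37 °C, 5% CO2. Viability was read by CellTiter Glo as % of the DMSO-matched control. CC50 came from non-linear regression.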

[4] = system: HIV transcription (pNL4.3–Luc); test: HIV transcription assay: MT–2 cells transfected with pNL4.3–Luc; assay type: cell-based, HIV–1
Procedure, shortened: (§2)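 MT-2 cells were electroporated at 260 V in serum-free RPMI with a luciferase reporter: pNL4.3-Luc (whole HIV-1 genome), 3-enh-κB-ConA-luc (three κB copies), or Sp1-Luc (two Sp1 sites). Cells were seeded in complete RPMI with serial dilutions or one selected concentration of test compound at 37 °C for 48 h. PMA 100 nM was the reference. RLUs were expressed as % of DMSO control, with Bonferroni-corrected one-way ANOVA.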

[5] = system: NF–κB; test: NF–κB activity: MT–2 cells transfected with NF–κB–Luc plasmid; assay type: cell-based
Procedure, shortened: as §2

[6] = system: Sp1; test: Sp1 activity: MT–2 cells transfected with Sp1–Luc plasmid; assay type: cell-based; conditions: 48 h
Procedure, shortened: as §2

[7] = system: THP–1 cells; test: Glutathione determination; assay type: cell-based; conditions: maximum redox index reached, maximum 1 (all glutathione reduced)
Procedure, shortened: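 THP-1 cells were treated with serial dilutions of test compound, with resveratrol as reference. Cells were lysed in 0.1 M sodium phosphate/0.005 M EDTA, pH 8, plus 60% HClO4 (10 μL/mL), then spun at 6000g for 10 min at 4 °C. GSH and GSSG were measured by OPT fluorescence (ex 350/em 420 nm) against a GSH standard curve. Redox index = GSH/(GSH+GSSG), maximum 1. EC50 and Emax came from non-linear dose-response fits.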

[8] = system: MT–2 cells; test: Cell viability in mock–infected MT–2 cells; assay type: cell-based; conditions: MT–2 cells
Procedure, shortened: as §1

[9] = fixed concentration 20 μM, pNL4.3–Luc, 48 h
[10] = fixed concentration 20 μM, NF–κB–Luc, 48 h

SMILES	IC50 [1]	IC50 [2]	Effect on viral entry [2]	CC50 at 48 h [3]	Effect on HIV transcription [4, 9]	Effect on NF–κB activity [5, 10]	Effect on Sp1 activity ([6]; fixed concentration 20 μM)	Emax (CI95%) [7]	Concentrations toxic to MT–2 cells [8]	Effect on HIV transcription ([4]; 4 μM, pNL4.3–Luc, 48 h, vs untreated control)	Effect on NF–κB activity ([5]; 4 μM, NF–κB–Luc, 48 h, vs untreated control)	Effect on Sp1 activity ([6]; 4 μM, vs untreated control)	Toxicity at 100 μM ([8]; 100 μM)	Effect on HIV transcription ([4]; one selected active concentration (not given), compared with damsin)	Effect on NF–κB activity ([5]; one selected active concentration (not given))
COc1c(OC)c(O)c2c(=O)cc(-c3ccc(O)cc3)oc2c1OC [Xanthomicrol, xanthomicrol]	17.4 µM	34.4 µM	HIV–1 entry is impaired	> 100 µM	active as HIV transcriptional inhibitor	weak inhibition of NF–κB	no effect on Sp1	0.93 (0.81–1.04)	–	–	–	–	–	–	–
COc1ccc(-c2cc(=O)c3cc(OC)ccc3o2)c(OC)c1 [Trimethoxyflavone, 6,2′,4′–trimethoxyflavone]	28.4 µM	35.6 µM	ruling out an effect on viral entry	> 100 µM	almost complete inhibition	almost complete inhibition	almost complete inhibition	0.74 (0.47–1.00)	–	–	–	–	–	–	–
Oc1ccc(/C=C/c2cc(O)cc(O)c2)cc1 [Resveratrol, resveratrol, reference compound]	–	–	–	–	–	–	–	0.94 (0.92–0.96)	–	–	–	–	–	–	–
C=C1C(=O)O[C@@H]2[C@H]1CC[C@H](C)[C@@H]1CCC(=O)[C@@]21C [Damsin, damsin]	0.84 µM	0.83 µM	viral entry is not their target	20 to 100 µM	–	–	–	–	higher than 20 μM	completely inhibits	completely inhibits	completely inhibits	–	–	–
C[C@]12CCC(=O)C=C1C=C[C@@H]1[C@@H]2CC[C@@]2(C)[C@H]1CC[C@@]21CCC(=O)O1 [Canrenone, canrenone]	18.9 µM	14.2 µM	viral entry is not their target	~100 µM	–	–	–	–	–	–	–	–	slight toxicity	slightly less active	more powerful activity as a NF–κB inhibitor than as a Sp1 inhibitor
